The values below come from ChEMBL document CHEMBL1133404, “Synthesis and biological activities of NB-506 analogues modified at the glucose group” (Bioorg Med Chem Lett, 2000).

The species named for one series is Mus sp. In words: Tested for toxicity in mice. As to conditions: in vivo. The format is organism-based. The essentials:
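Nude mice bearing subcutaneous MKN-45 human stomach cancer flank xenografts; dosing intravenous five times/week for 2 weeks, starting once tumors reached 0.2 cm³ or larger. Toxicity expressed as LD₁₀, the approximate dose lethal to 10% of animals on this schedule.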

Series [1] concerns MKN-45. In words: Ratio of compound toxicity to that of anticancer activity against human stomach cancer cells MKN-45 in mice. The format is functional. The essentials:
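MKN-45 human stomach cancer cells were implanted subcutaneously in a side flank of nude mice. Dosing began once tumors reached 0.2 cm³ or larger and was given intravenously five times per week for 2 weeks. GID75 is the approximate dose giving 75% tumor growth inhibition. LD10 is the approximate 10% lethal dose on the same schedule. Safety margin is LD10/GID75.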

The test system of series [2] is P388. In words: The compound was tested for the cytotoxic activity against murine leukemia cells (P388). The format is functional, cell-based. The conditions noted are these: Mus musculus. The essentials:
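The murine leukemia P388 cell line was used. Cytotoxicity was read out by a colorimetric tetrazolium–formazan assay.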

Series [3] deals with P388. Put plainly: Compound was tested for the effect on the formation of protein-DNA complex in P388 cells investigated by the K+/SDS method. The format is functional, Mus musculus. In a few lines:
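Formation of topoisomerase–DNA (protein–DNA) complexes was measured in murine leukemia P388 cells by K+/SDS precipitation. Activity was reported as EC200.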

The subject of series [4] is MKN-45. Put plainly: Tested for cytotoxic activity against human stomach cancer cells (MKN-45). The format is functional, cell-based. In a few lines:
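The human stomach cancer MKN-45 cell line was used. Cytotoxicity was read out by a colorimetric tetrazolium–formazan assay and by sulforhodamine B dye staining.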

Another series deals with T1, DNA topoisomerase 1 (Homo sapiens, UniProt P11387).
T1 sequence (P11387 whole entry): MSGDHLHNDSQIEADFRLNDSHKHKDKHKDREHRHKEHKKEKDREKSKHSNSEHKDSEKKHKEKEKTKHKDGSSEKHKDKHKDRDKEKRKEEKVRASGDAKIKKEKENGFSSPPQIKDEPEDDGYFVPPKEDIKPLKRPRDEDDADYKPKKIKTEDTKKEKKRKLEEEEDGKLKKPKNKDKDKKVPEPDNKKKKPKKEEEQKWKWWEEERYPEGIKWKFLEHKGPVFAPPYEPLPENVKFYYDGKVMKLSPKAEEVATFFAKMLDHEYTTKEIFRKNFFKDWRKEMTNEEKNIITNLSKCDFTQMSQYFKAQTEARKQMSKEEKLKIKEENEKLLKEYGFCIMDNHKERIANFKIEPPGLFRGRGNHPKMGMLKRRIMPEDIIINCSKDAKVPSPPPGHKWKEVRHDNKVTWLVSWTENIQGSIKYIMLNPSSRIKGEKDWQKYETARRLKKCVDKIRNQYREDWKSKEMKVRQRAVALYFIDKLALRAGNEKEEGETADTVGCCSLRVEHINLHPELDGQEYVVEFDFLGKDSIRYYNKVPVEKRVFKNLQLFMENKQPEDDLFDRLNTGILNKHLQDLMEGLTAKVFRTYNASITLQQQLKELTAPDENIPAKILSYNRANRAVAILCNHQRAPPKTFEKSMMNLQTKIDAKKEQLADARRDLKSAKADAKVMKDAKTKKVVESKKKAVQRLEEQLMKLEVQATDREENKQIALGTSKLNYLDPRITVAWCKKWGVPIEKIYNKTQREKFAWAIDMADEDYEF
In words: Inhibitory effect on topoisomerase-1 mediated DNA cleavage using supercoiled pBR322 plasmid DNA. The format is functional.

The next series has as its target DNA topoisomerase II (Homo sapiens, UniProt P11388+Q02880). In words: Tested for inhibitory effect on topoisomerase-2 mediated DNA cleavage using super coiled pBR322 plasmid DNA. The format is functional.
Series [5] has as its system MKN-45. In words: Inhibitory activity against human stomach cancer cells MKN-45 in nude mice after intravenous dose.
A further series deals with Protein kinase C (PKC). Put plainly: Inhibitory effect on protein kinase C using histone II-As as substrate. The format is protein assay.

By IC50 is commonly meant the concentration at which inhibition is half-maximal. For orientation: EC50 means the midpoint of the concentration-response curve. Read a high EC50 as lower potency in that assay. `O=C1c2c(c3c4ccc(O)cc4n([C@@H]4O[C@H](CO)[C@@H](O)[C@H]4O)c3c3[nH]c4cc(O)ccc4c23)C(=O)N1NC(CO)CO` returned an LD10 in the series listed under Mus sp. of 570 mg m**-2. In the series on MKN-45 [1], the Saftey margin was 2. The IC50 came to 1.8 nM in the series with P388 [2], 50 nM with MKN-45 [4] and 20000 nM on Protein kinase C (PKC). In the series with P388 [3], the EC200 worked out at 32 nM. For the same compound, the EC50 was 8 nM at DNA topoisomerase 1 and over 50000 nM at DNA topoisomerase II. The same compound yielded a GID75 in the series on MKN-45 [5] of 290 mg m**-2.

`O=C1c2c(c3c4ccc(O)cc4n([C@@H]4O[C@H](CO)[C@@H](O)[C@@H](O)[C@H]4O)c3c3[nH]c4cc(O)ccc4c23)C(=O)N1NC(CO)CO` had an LD10 in the series listed under Mus sp. of 990 mg m**-2. Moreover, in the series with MKN-45 [1], the Saftey margin is 2.3. The IC50 was determined as 13 nM with P388 [2], 33 nM in the series with MKN-45 [4] and 17000 nM against Protein kinase C (PKC). This compound also showed an EC200 in the series with P388 [3] of 160 nM. The EC50 at DNA topoisomerase 1 was 26 nM; at DNA topoisomerase II it was over 50000 nM. In the series with MKN-45 [5], this compound came in with a GID75 of 440 mg m**-2.

As for `O=C1c2c(c3c4ccc(O)cc4n([C@@H]4O[C@H](CO)[C@@H](O)[C@H](O)[C@H]4O)c3c3[nH]c4cc(O)ccc4c23)C(=O)N1NC(CO)CO` [EDOTECARIN], the LD10 in the series filed under Mus sp. was over 1600 mg m**-2. In the series on MKN-45 [1], the Saftey margin is reported as over 36. Further, the IC50 came out at 1.5 nM with P388 [2], 4.8 nM with MKN-45 [4] and 200000 nM on Protein kinase C (PKC). In addition, the EC200 with P388 [3] came to 100 nM. Besides, the EC50 on DNA topoisomerase 1 was 51 nM; at DNA topoisomerase II, over 50000 nM. This compound also showed a GID75 with MKN-45 [5] of 45 mg m**-2.
